Results published in ChEMBL document CHEMBL1177891, “Synthesis and bioassay of pyrrolyl oxazolines and thiazolines” (2010).
Values after ≈ are worked out from the molar mass of the structure shown.

How the values were obtained:
Assay type in all cases: functional
[1] = system: Klebsiella pneumoniae; test: Antibacterial activity against Klebsiella pneumoniae at 200 ug/disk after 24 hrs by disk diffusion method; conditions: read-out: IZ
How it was run: (§1)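 Agar disc diffusion on nutrient agar with NCIM bacteria. 6 mm sterile paper discs moistened with compound in DMSO (100 or 200 μg/disc) placed on pre-inoculated plates. Incubated at 37 °C; growth-inhibition zone diameter measured after 24 h. Chloramphenicol control.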

[2] = system: Proteus vulgaris; test: Antibacterial activity against Proteus vulgaris at 200 ug/disk after 24 hrs by disk diffusion method; conditions: read-out: IZ; how it was run: as §1
[3] = system: Fusarium solani; test: Antifungal activity against Fusarium solani at 100 ug/disk after 48 hrs by disk diffusion method; conditions: read-out: IZ
How it was run: (§2)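 Fungi from NCIM on nutrient agar plates, pre-inoculated. 6 mm paper discs carrying 100 or 200 μg compound in DMSO applied. Plates incubated at 37 °C and inhibition zone diameter measured at 48 h. Ketoconazole control.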

[4] = system: Bacillus subtilis; test: Antibacterial activity against Bacillus subtilis at 100 ug/disk after 24 hrs by disk diffusion method; conditions: read-out: IZ; how it was run: as §1
[5] = system: Radical scavenging activity; test: Antioxidant activity assessed as DPPH radical scavenging activity at 100 uM
How it was run: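 Compound (100 μM) added to 100 μM DPPH in dioxane/ethanol. Kept at ambient temperature 20 min, then absorbance read at 517 nm. Percent DPPH scavenging taken from difference between test and control.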

[6] = system: Klebsiella pneumoniae; test: Antibacterial activity against Klebsiella pneumoniae at 100 ug/disk after 24 hrs by disk diffusion method; conditions: read-out: IZ; how it was run: as §1
[7] = system: Curvularia lunata; test: Antifungal activity against Curvularia lunata at 100 ug/disk after 48 hrs by disk diffusion method; conditions: read-out: IZ; how it was run: as §2
[8] = system: Aspergillus niger; test: Antifungal activity against Aspergillus niger at 200 ug/disk after 48 hrs by disk diffusion method; conditions: read-out: IZ; how it was run: as §2
[9] = Antioxidant activity assessed as inhibition of nitric oxide production at 100 uM
How it was run: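 Sodium nitroprusside ([…]) in phosphate buffer pH 7.4 incubated with 100 μM compound (dioxane/methanol) at 25 °C for 120 min; solvent-only control. Aliquots mixed 1:1 with Griess reagent (1% sulfanilamide, 0.1% N-naphthylethylenediamine, 2% phosphoric acid). Absorbance at 546 nm, triplicate.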

[10] = system: Aspergillus niger; test: Antifungal activity against Aspergillus niger at 100 ug/disk after 48 hrs by disk diffusion method; conditions: read-out: IZ; how it was run: as §2
[11] = system: Proteus vulgaris; test: Antibacterial activity against Proteus vulgaris at 100 ug/disk after 24 hrs by disk diffusion method; conditions: read-out: IZ; how it was run: as §1
[12] = system: Fusarium solani; test: Antifungal activity against Fusarium solani at 200 ug/disk after 48 hrs by disk diffusion method; conditions: read-out: IZ; how it was run: as §2
[13] = system: Curvularia lunata; test: Antifungal activity against […] lunata at 200 ug/disk after 48 hrs by disk diffusion method; conditions: read-out: IZ; how it was run: as §2
[14] = system: Bacillus subtilis; test: Antibacterial activity against Bacillus subtilis at 200 ug/disk after 24 hrs by disk diffusion method; conditions: read-out: IZ; how it was run: as §1
[15] = Antioxidant activity assessed as increase in reducing power at 100 uM
How it was run: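 Oyaizu method. Compound at 100 μM in methanol mixed with 0.2 M phosphate buffer pH 6.6 and 1% potassium ferricyanide, 50 °C for 20 min. 10% TCA added, then centrifuged 3000 rpm for 10 min. Upper layer mixed with water and 0.1% FeCl3; absorbance read at 700 nm.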

[16] = system: Staphylococcus aureus; test: Antibacterial activity against Staphylococcus aureus at 200 ug/disk after 24 hrs by disk diffusion method; conditions: read-out: IZ; how it was run: as §1
[17] = system: Staphylococcus aureus; test: Antibacterial activity against Staphylococcus aureus at 100 ug/disk after 24 hrs by disk diffusion method; conditions: read-out: IZ; how it was run: as §1
[18] = system: Bacillus subtilis; test: Antibacterial activity against Bacillus subtilis after 24 hrs by microdilution susceptibility assay
How it was run: (§3)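 Bacterial strains from NCIM. Broth microdilution: stocks at 800 μg/ml in DMSO, two-fold dilutions 400, 200, 100 ... 6.25 μg/ml, wells inoculated with bacterial suspension, 36 °C for 24 h. MIC = lowest concentration with no turbidity (no visible growth). Chloramphenicol as reference.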

[19] = system: Klebsiella pneumoniae; test: Antibacterial activity against Klebsiella pneumoniae after 24 hrs by microdilution susceptibility assay; how it was run: as §3
[20] = system: Proteus vulgaris; test: Antibacterial activity against Proteus vulgaris after 24 hrs by microdilution susceptibility assay; how it was run: as §3
[21] = system: Staphylococcus aureus; test: Antibacterial activity against Staphylococcus aureus after 24 hrs by microdilution susceptibility assay; how it was run: as §3
[22] = system: Aspergillus niger; test: Antifungal activity against Aspergillus niger after 48 hrs by microdilution susceptibility assay
How it was run: (§4)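 Fungal strains from NCIM. Microdilution: stocks at 800 μg/ml in DMSO, two-fold dilutions 400 down to 6.25 μg/ml, wells inoculated with fungal suspension, incubated 36 °C for 48 h. MIC read as lowest concentration without turbidity. Ketoconazole reference.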

[23] = system: Fusarium solani; test: Antifungal activity against Fusarium solani after 48 hrs by microdilution susceptibility assay; how it was run: as §4
[24] = system: Curvularia lunata; test: Antifungal activity against Curvularia lunata after 48 hrs by microdilution susceptibility assay; how it was run: as §4

Row | SMILES | zone of inhibition at 200 µg/disc [1] | zone of inhibition at 200 µg/disc [2] | zone of inhibition at 100 µg/disc [3] | zone of inhibition at 100 µg/disc [4] | inhibition [5] | zone of inhibition at 100 µg/disc [6] | zone of inhibition at 100 µg/disc [7] | zone of inhibition at 200 µg/disc [8] | inhibition [9] | zone of inhibition at 100 µg/disc [10] | zone of inhibition at 100 µg/disc [11] | zone of inhibition at 200 µg/disc [12] | zone of inhibition at 200 µg/disc [13] | zone of inhibition at 200 µg/disc [14] | inhibition [15] | zone of inhibition at 200 µg/disc [16] | zone of inhibition at 100 µg/disc [17] | further results
1 | Cc1ccc(S(=O)(=O)c2c[nH]cc2S(=O)(=O)CC2=NCCS2)cc1 | 21 mm | 19 mm | 29 mm | 22 mm | 23.2% | 20 mm | 28 mm | 35 mm | 23.7% | 31 mm | 17 mm | 31 mm | 32 mm | 24 mm | 22.9% | 26 mm | 23 mm | 
2 | Cc1ccc(S(=O)(=O)c2c[nH]cc2S(=O)(=O)CC2=NCCO2)cc1 | 13 mm | 13 mm | 18 mm | 13 mm | 76.1% | 10 mm | 17 mm | 21 mm | 78.5% | 17 mm | 11 mm | 20 mm | 21 mm | 14 mm | 77.3% | 15 mm | 12 mm | 
3 | O=S(=O)(/C=C/S(=O)(=O)c1ccc(Cl)cc1)CC1=NCCO1 | 12 mm | 10 mm | 16 mm | 12 mm | 86.6% | 10 mm | 18 mm | 20 mm | 85.5% | 17 mm | 9 mm | 19 mm | 20 mm | 14 mm | 82.7% | 15 mm | 13 mm | 
4 | O=C1O[C@H]([C@@H](O)CO)C(O)=C1O |  |  |  |  | 95.4% |  |  |  | 96.9% |  |  |  |  |  |  |  |  | 
5 | Cc1cc(C(C)(C)C)c(O)c(C(C)(C)C)c1 |  |  |  |  |  |  |  |  |  |  |  |  |  |  | 92.3% |  |  | 
6 | O=S(=O)(CC1=NCCO1)c1c[nH]cc1S(=O)(=O)c1ccccc1 | 17 mm | 15 mm | 18 mm | 16 mm | 88.3% | 14 mm | 19 mm | 22 mm | 87.7% | 20 mm | 13 mm | 22 mm | 23 mm | 18 mm | 86.8% | 19 mm | 15 mm | 
7 | O=S(=O)(/C=C/S(=O)(=O)c1ccc(Cl)cc1)CC1=NCCS1 | 23 mm | 22 mm | 29 mm | 29 mm | 33.5% | 22 mm | 24 mm | 29 mm | 32.3% | 27 mm | 21 mm | 31 mm | 28 mm | 31 mm | 28.3% | 28 mm | 27 mm | 
8 | O=S(=O)(/C=C/S(=O)(=O)c1ccccc1)CC1=NCCO1 |  |  | 14 mm | 10 mm | 83.7% |  | 16 mm | 19 mm | 82.1% | 17 mm |  | 15 mm | 18 mm | 12 mm | 79.5% | 13 mm | 11 mm | 
9 | Cc1ccc(S(=O)(=O)/C=C/S(=O)(=O)CC2=NCCS2)cc1 | 20 mm | 18 mm | 22 mm | 19 mm | 22.2% | 17 mm | 21 mm | 23 mm | 21.7% | 20 mm | 15 mm | 25 mm | 24 mm | 21 mm | 21.2% | 23 mm | 20 mm | 
10 | O=S(=O)(CC1=NCCO1)c1c[nH]cc1S(=O)(=O)c1ccc(Cl)cc1 | 17 mm | 14 mm | 21 mm | 16 mm | 91.5% | 15 mm | 20 mm | 22 mm | 92.1% | 21 mm | 12 mm | 23 mm | 23 mm | 19 mm | 89.4% | 19 mm | 17 mm | 
11 | O=C(N[C@H](CO)[C@H](O)c1ccc([N+](=O)[O-])cc1)C(Cl)Cl [CHLORAMPHENICOL] | 42 mm | 45 mm |  | 38 mm |  | 37 mm |  |  |  |  | 42 mm |  |  | 44 mm |  | 41 mm | 35 mm | MIC [18]: 6.25 µg/mL (≈ 19.3 µM); MIC [19]: 6.25 µg/mL (≈ 19.3 µM); MIC [20]: 12.5 µg/mL (≈ 38.7 µM); MIC [21]: 6.25 µg/mL (≈ 19.3 µM)
12 | Cc1ccc(S(=O)(=O)/C=C/S(=O)(=O)CC2=NCCO2)cc1 |  |  | 14 mm | 9 mm | 73.9% |  | 18 mm | 16 mm | 74.2% | 14 mm |  | 17 mm | 19 mm | 11 mm | 73.5% | 13 mm | 10 mm | 
13 | O=S(=O)(/C=C/S(=O)(=O)c1ccccc1)CC1=NCCS1 | 21 mm | 18 mm | 26 mm | 22 mm | 29.3% | 19 mm | 24 mm | 28 mm | 30.4% | 26 mm | 17 mm | 29 mm | 26 mm | 23 mm | 29.3% | 24 mm | 21 mm | 
14 | CC(=O)N1CCN(c2ccc(OCC3COC(Cn4ccnc4)(c4ccc(Cl)cc4Cl)O3)cc2)CC1 (stereo unspecified) [KETOCONAZOLE] |  |  | 38 mm |  |  |  | 41 mm | 39 mm |  | 36 mm |  | 42 mm | 44 mm |  |  |  |  | MIC [22]: 6.25 µg/mL (≈ 11.8 µM); MIC [23]: 12.5 µg/mL (≈ 23.5 µM); MIC [24]: 6.25 µg/mL (≈ 11.8 µM)
